Compound activity: PubChem BioAssay, several laboratories
XBP1 UPR activ – activators of adaptive arm of unfolded protein response (XBP1); CHO-XBP1 luciferase reporter, IRE1-XBP1 UPR activation, luminescence; percent of tunicamycin response, DMSO as zero; AID 463104; actives 0.33% (n = 330,000); activation, % at 20 µM;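 active = versus positive control, 20 µM dose yields 30% or more activation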;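 also: 100% = tunicamycin at 10 µg/mL and 0% = DMSO only wells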
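Assay system: IRE1-XBP1 luciferase reporter CHO line. Input: 1000 cells/well. Buffer or medium: F12 with 10% serum. Doses: 20 µM, 1% DMSO. Times: overnight seeding at 37 °C, 6 h compound treatment at 37 °C. Technique: Steady-Glo luciferase glow luminescence, 10 min after reagent addition.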
CHOP inh – inhibitors of CHOP induction in ER stress response. actives 3.8% (n = 220,000). inhibition, % at 10 µM. CHO-K1 CHOP-promoter luciferase, tunicamycin-induced, 15-18 h. AID 2732;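 active = compounds that reduced the stress-induced luciferase reporter signal by more than about 70% of percent inhibition, limit read from the data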;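 also: 0% = tunicamycin plus vehicle and 100% = wells without tunicamycin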
UPR CHOP act – apoptotic UPR (CHOP) activation | activation, % at 10 µM | AID 449763 | actives 0.34% (n = 330,000) | CHO-CHOP luciferase reporter, luminescence; percent of tunicamycin response over DMSO baseline;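 active = at 10 µM dose, activation of 40% or more, normalized to positive control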;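 also: 100% = tunicamycin at 10 µg/mL and 0% = DMSO alone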
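Test system: CHO CHOP reporter cells. Input: 500 CHO-CHOP cells per well. Medium: F12 with 10% FBS. Technique: luciferase luminescence. Measure: percent activation relative to tunicamycin control. Dosing: 10 µM compound, 0.5% DMSO. Timing: 16-18 h cell attachment, then 6 h compound exposure, 37 °C.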
GAA850 FXN act – activators of GAA850 frataxin (FXN) promoter; HEK293 lucGAA850 FXN promoter luciferase reporter, 24 h; percent of 10 µM SAHA response; activation, % at 6 µM; actives 0.56% (n = 360,000); AID 540364;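 active = activation above the average of all compounds screened plus 3 SD, cutoff fixed separately per campaign, cut at about 7.5% in these data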;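 also: 0% = DMSO wells and 100% = 10 µM SAHA wells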
CHOP inh conf – confirmation of CHOP induction inhibitors; inhibition, % at 10 µM; CHO-CHOP promoter luciferase reporter, tunicamycin-induced, luminescence; actives 45% (n = 2,100); shares compounds with CHOP inh;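 active = mean of three repeat readings of reporter signal inhibition above a set limit, cut at about 70% in these data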;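 also: 0% = tunicamycin plus vehicle and 100% = wells lacking tunicamycin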
* hit, by the source's call; · = no result given. Many of the other results were omitted from the sample, so hits are more common in it than they were.

SMILES	XBP1 UPR activ	CHOP inh	UPR CHOP act	GAA850 FXN act	CHOP inh conf
Cc1nn(C)c(C)c1NC(=O)CSc1nc(C2CC2)nc2c1cnn2-c1ccccc1	1	102*	1	0	30
O=C(c1ccc(Cl)cc1)c1c[nH]c(C(=O)NNc2cccc(Cl)n2)c1	7	100*	-1	4	96*
CCCCn1c(N)c(N(CCC(C)C)C(=O)c2c(CC)noc2C)c(=O)[nH]c1=O	·	·	·	0	·
Cn1c2ccccc2c(=O)c2c(=O)n(C3CCCCCC3)c(C3CCCCC3)nc21	·	105*	·	-2	122*
O=C(c1cccc(S(=O)(=O)N2CCOCC2)c1)N1CCN(c2ncccn2)CC1	·	·	·	2	·
Cc1cccc(Nc2nc(N)c([N+](=O)[O-])c(N3CC(C)CC(C)C3)n2)c1 (configuration not stated)	3	103*	1	4	118*
COc1cc(C(O)c2nc(-c3cccc(NC(C)=O)c3)cs2)ccc1F (configuration not stated)	·	·	·	0	·
O=C(OCn1ncc(Br)c(Br)c1=O)c1c(F)cccc1F	·	·	·	·	125*
c1ccc2c(-c3nc4ccccc4[nH]3)cccc2c1	·	·	·	-4	·
CCc1nc2ccc(C(=O)NCCc3ccccn3)cn2c1N(CC)CCOC	·	·	·	1	·
O=S(=O)(N/N=C/c1ccc(Cl)cc1)c1ccc(Cc2ncc(C(F)(F)F)cc2Cl)s1	1	100*	-1	2	91*
Cn1cc(-c2csc(C(O)c3ccccc3)n2)cn1 (configuration not stated)	·	·	·	1	·
CC1(C(=O)NS(=O)(=O)Cc2cccc(Cl)c2)CCN1C(=O)C/C=C/c1ccccc1 (configuration not stated)	·	·	·	1	·
Cc1cc(NC(=O)C2(C)CCN2C(C)C)c2ccccc2n1 (configuration not stated)	·	·	·	2	·
O=P(CCCCCCCCCP(=O)(c1ccccc1)c1ccccc1)(c1ccccc1)c1ccccc1	2	100*	10	-8	50
CCCCCCCCCCCCCCCC[n+]1cccc2ccccc21	23	106*	36	-7	120*
O=C(Nc1cc(Cl)ccc1O)c1cc2n(n1)C(C(F)(F)F)CC(c1ccc3c(c1)OCO3)N2 (configuration not stated)	-5	105*	-3	-3	89*
Cc1occc1-c1nnc(SCC(=O)Nc2nc(C(C)(C)C)cs2)o1	-1	103*	6	0	60
CCOC(=O)C1=C(c2ccccc2)OC(N)=C(C#N)C1C1CCCCC1 (configuration not stated)	0	109*	-2	2	52
Cc1cc(-c2onc(C)c2C(=O)N/N=C/c2ccccc2)no1	1	11	-1	1	·
CCOc1ccc(/C=N/NC(=O)Cc2csc(Nc3cccc(C(F)(F)F)c3)n2)cc1	-3	106*	0	0	32
CCc1nc2c(OCC(=O)C(C)(C)C)cccn2c1N(C)C(=O)c1ccc(C)cc1	·	·	·	0	·
Cc1ccccc1/C=N/Nc1ccnc2cc(Cl)ccc12	·	107*	·	-3	88*
O=C(CSc1ccc(-c2ccncc2)nn1)c1ccc(Cl)cc1	-2	4	2	2	·
N#CC1=C(N)SC(N)=C(C#N)C1c1ccnc2ccccc12	0	-4	-1	-1	·
SMILES	XBP1 UPR activ	CHOP inh	UPR CHOP act	GAA850 FXN act	CHOP inh conf
Cc1cccc(OCC(=O)N/N=C/c2ccc3c(c2)OCO3)c1	2	14	1	0	·
CC(C)(C)c1ccc(C(O)CCCN2CCC(C(O)(c3ccccc3)c3ccccc3)CC2)cc1 (configuration not stated)	11	22	32	0	134*
CC(C)(C)c1ccc(OCC(O)CN(CCO)CC(O)Cn2ccc3ccccc32)cc1 (configuration not stated)	-3	103*	-2	-1	4
O=C(c1ccc(COc2ccc(Br)cc2)o1)N1N=C(C(F)F)CC1(O)C(F)F (configuration not stated)	-1	108*	-1	1	21
COc1ccc(C(C(=O)NC2CCCCC2)N(C(=O)Cc2c[nH]c3ccccc23)c2ccccc2C)cc1OC (configuration not stated)	-4	38	2	0	·
OCCN1CCN(c2ncnc3c2ncn3[C@H]2CN(Cc3ccc(Cl)cc3)C[C@@H](CO)O2)CC1	·	·	·	0	·
O=C(CNC(=O)c1ccc(Cl)cc1)N/N=C/C=C/c1ccccc1	1	99*	-1	2	20
COC1C(CO)OC(n2c3c(Cl)cccc3c3c4c(c5c6cccc(Cl)c6[nH]c5c32)C(=O)NC4=O)C(O)C1O (configuration not stated)	·	·	·	-8	·
c1ccc(-c2nnc(NC3=NCCC3)o2)cc1	-5	6	-2	5	·
CC1(C(=O)NC2CCN(Cc3ccccc3)CC2)CCN1Cc1ccc2ccccc2c1 (configuration not stated)	·	·	·	-2	·
NC(=O)c1cc(-c2ccccc2)nc(N2CCCCCC2)n1	-2	103*	3	0	108*
Cc1cccn2c(=O)c3cc(C(=O)NC4CCCC4)n(C)c3nc12	7	·	3	-4	·
S=C(Nc1ccc(Cl)c(Cl)c1)NC1CCCCC1	3	103*	3	0	24
Cc1cc(C)nc(/N=c2/ssnc2Cl)c1	-5	96*	14	-1	19
Nc1c(C(=O)Nc2ccccc2)c2nc3ccccc3nc2n1CCCN1CCOCC1	1	100*	4	2	39
CCc1nc2c(OCCC3CCCCC3)cccn2c1N(C=O)Cc1ccccc1	·	·	·	1	·
O=C(Nc1ccc2c(c1)OCO2)C1Cc2c(-c3ccc4c(c3)OCO4)ccnc2O1 (configuration not stated)	·	·	·	-5	·
O=C(CNC1CCCCCC1)Nc1ccccc1N1CCCCC1	0	98*	0	1	94*
CC(C)Oc1ccccc1OCCCOc1cccc2cccnc12	-1	-1	2	-1	·
Cc1ccccc1N1CCN(C(=O)c2ccc(Oc3ccc(C(F)(F)F)cn3)cc2)CC1	-2	103*	0	-1	73*
S=C(c1c[nH]c2ccccc12)N1CCCC1	1	36	1	1	·
COc1cccc(Nc2ncnc3c2cnn3-c2cccc(C)c2)c1	4	105*	4	3	130*
CCC(=O)N1CCN(c2cc(N3CCCC3)c(F)cc2[N+](=O)[O-])CC1	-1	·	-1	0	·
O=c1[nH]c(CSc2nnnn2-c2ccc(Cl)cc2)nc2ccccc12	3	-4	0	0	·
